This note sets out measurements from ChEMBL document CHEMBL2150957, “Substrate-Selective Inhibition of Cyclooxygenase-2: Development and Evaluation of Achiral Profen Probes” (ACS Med Chem Lett, 2012).

In general, inhibition refers to how much of the control response was suppressed.

The target in data set [1] is T1, Prostaglandin G/H synthase 2 (Mus musculus) (UniProt Q05769).
T1 sequence (whole entry): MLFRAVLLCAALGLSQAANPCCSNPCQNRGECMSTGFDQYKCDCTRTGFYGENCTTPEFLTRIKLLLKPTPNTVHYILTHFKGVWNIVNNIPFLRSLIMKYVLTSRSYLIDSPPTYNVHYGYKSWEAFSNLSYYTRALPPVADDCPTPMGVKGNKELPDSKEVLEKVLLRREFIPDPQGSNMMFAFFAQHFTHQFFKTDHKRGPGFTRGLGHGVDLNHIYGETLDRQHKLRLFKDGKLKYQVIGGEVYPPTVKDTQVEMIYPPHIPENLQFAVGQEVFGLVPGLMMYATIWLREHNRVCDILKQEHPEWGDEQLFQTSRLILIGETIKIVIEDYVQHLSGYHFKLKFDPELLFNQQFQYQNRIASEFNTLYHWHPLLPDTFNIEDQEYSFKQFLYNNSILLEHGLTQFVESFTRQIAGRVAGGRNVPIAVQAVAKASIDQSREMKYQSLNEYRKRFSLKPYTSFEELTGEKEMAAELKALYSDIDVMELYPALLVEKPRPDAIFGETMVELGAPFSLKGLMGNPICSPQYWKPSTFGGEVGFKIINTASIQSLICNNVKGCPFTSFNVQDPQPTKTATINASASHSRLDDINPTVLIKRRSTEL
Nature of the data set: Inhibition of mouse COX2-mediated arachidonic acid oxygenation at 10 uM preincubated for 3 mins before […] measured after 30 seconds. The method in brief:
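Purified murine COX-2 (40 nM) preincubated 3 min with inhibitor (10 μM) in DMSO, with a solvent control. Arachidonic acid (5 μM) then added and reacted 30 s at 37 °C. Percent inhibition of AA oxygenation. Mean ± standard deviation, n = 6.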

Data set [2] addresses T1, Prostaglandin G/H synthase 2 (Mus musculus). Nature of the data set: Inhibition of mouse COX2-mediated 2-arachidonoylglycerol oxygenation at 10 uM preincubated for 3 mins before 2-arachidonoylglycerol addition measured after 30 seconds relative to control. The method in brief: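 Purified murine COX-2 (40 nM) preincubated 3 min with inhibitor in DMSO, with a solvent control. 2-AG (5 μM) then added and reacted 30 s at 37 °C. Value is the maximum inhibition at 10 μM inhibitor. Mean ± standard deviation, n = 6.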

Data set [3] has the same target. Nature of the data set: Inhibition of COX2-mediated arachidonic acid oxygenation in LPS/IFN-gamma-stimulated mouse RAW264.7 cells assessed as AA to PGE2/PGD2 conversion at 25 uM treated 2 hrs after LPS/IFN-gamma stimulation measured after 6 hrs. In kind it is cell-based. The method in brief: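 RAW 264.7 macrophages stimulated with lipopolysaccharide and interferon γ to generate endogenous AA and 2-AG. Inhibitor added to the medium at varying doses 2 h after stimulation. Medium collected 6 h after stimulation; prostaglandin levels quantified by LC-MS-MS.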

Data set [4] can be described thus: Plasma concentration in C57BL/6 mouse at 10 mg/kg, ip after 4 hrs. Set-up: dose 10 mg/kg, route intraperitoneal. In kind it is ADME, organism-based. The method in brief:
(§1)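 Single i.p. injection in C57BL/6 mice. Blood sampled at 1, 2 and 4 h after dosing and plasma compound concentration measured. n = 3 at 1 h, 2 at 2 h, 3 at 4 h.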

The nature of data set [5]: Plasma concentration in C57BL/6 mouse at 10 mg/kg, ip after 1 hr. Type of data set: ADME, organism-based. On the set-up: dose 10 mg/kg, route intraperitoneal. In outline: as §1
A further data set relates to Plasma. Kind of data set: Metabolic stability of the compound in C57BL/6 mouse plasma assessed as parent compound level at 10 mg/kg, ip after 16 hrs. On the set-up: dose 10 mg/kg, route intraperitoneal. As to conditions: in vivo. In kind it is ADME, organism-based. The method in brief: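 Blood collected at 72 h, i.e. 16 h after the last injection. Plasma analysed for the dosed compound and, where applicable, its stereoinversion product (S)-flurbiprofen.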

Data set [6] can be described thus: Plasma concentration in C57BL/6 mouse at 10 mg/kg, ip after 2 hrs. In kind it is ADME, organism-based. Set-up: dose 10 mg/kg, route intraperitoneal. In outline: as §1

Each structure is given as a SMILES string.

`CC(C)Cc1ccc(C2(C(=O)O)CC2)cc1` returned an inhibition in data set [1] of 10%. In data set [2], the Imax came to 45%.

In data set [1], `CC(C)Cc1ccc(CC(=O)O)cc1` displayed an inhibition of 14%. On the same count and under the same terms, next, `COc1ccc2cc(CC(=O)O)ccc2c1`: 16%.

As for `O=C(O)C1(c2ccc(-c3ccccc3)c(F)c2)CC1`, the inhibition in data set [3] came to 55%; in data set [1] it was 0%. In data set [2], this molecule came in with an Imax of 87%.

Take `O=C(O)Cc1ccc(-c2ccccc2)c(F)c1` [DESMETHYLFLURBIPROFEN]: the concentration at 4 h in data set [4] stood at 6 µM. The molecule further gave a concentration at 1 h in data set [5] of 68 µM. Moreover, the Stability entry in the data set with Plasma is recorded as “Unstable”. For the same molecule, the concentration at 2 h in data set [6] came out at 50 µM. In addition, in data set [1], the inhibition is 7%. Turning to `CC(C)(C(=O)O)c1cccc(C(=O)c2ccccc2)c1`, in data set [1], the inhibition came to 32%.

In data set [1], `O=C(O)Cc1cccc(C(=O)c2ccccc2)c1` registered an inhibition of 10%. `CC(C)Cc1ccc(C(C)(C)C(=O)O)cc1`: the inhibition in data set [1] was 5%. Besides, the Imax in data set [2] was determined as 5%. With `O=C(O)Cc1cccc(Oc2ccccc2)c1`, the inhibition in data set [1] amounted to 24%. Also, in data set [2], the Imax was 68%. For the molecule `O=C(O)C1(c2cccc(Oc3ccccc3)c2)CC1`, the inhibition in data set [1] stood at 15%. In data set [1], `O=C(c1ccccc1)c1cccc(C2(C(=O)O)CC2)c1` came in with an inhibition of 10%. Also, in data set [2], the Imax stood at 75%. With `CC(C)(C(=O)O)c1ccc(-c2ccccc2)c(F)c1`, the values for the inhibition in data set [3] and in data set [1] were 40% and 5%, respectively. `CC(C)(C(=O)O)c1cccc(Oc2ccccc2)c1` yielded an inhibition in data set [1] of 17%. This molecule also returned an Imax in data set [2] of 65%. Molecule `COc1ccc2cc(C(C)(C)C(=O)O)ccc2c1` yielded an inhibition in data set [1] of 7%. In data set [2], the Imax was 12%. In the same order, the values of `COc1ccc2cc(C3(C(=O)O)CC3)ccc2c1` are 6% and 77%.
